How the values were obtained:
Escherichia coli = experiment: Antibacterial activity against Escherichia coli Neumann.; assay type: functional
Summary of the method: (§1)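 Agar dilution MIC on IsoSensitest agar or Mueller Hinton agar with 10% horse blood and IsoVitaleX. Overnight cultures were grown in BHI broth for staphylococci and enterobacteria, or in BHI plus 10% bovine serum for streptococci and enterococci, then diluted 1:100. Compounds were tested at 0.125-64 µg/mL. Plates were incubated aerobically at 37 °C for about 20 h. MIC = first concentration with no visible growth.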

Enterococcus faecium [1] = experiment: Antibacterial activity against Enterococcus faecium L4001.; assay type: functional; summary of the method: as §1
Enterococcus faecalis [2] = experiment: Antibacterial activity against Enterococcus faecalis 27251.; assay type: functional; summary of the method: as §1
Enterococcus faecalis [3] = experiment: Antibacterial activity against Enterococcus faecalis 27253.; assay type: functional; summary of the method: as §1
Klebsiella pneumoniae [4] = experiment: Antibacterial activity against Klebsiella pneumoniae 8085.; assay type: functional; summary of the method: as §1
Klebsiella pneumoniae [5] = experiment: Antibacterial activity against Klebsiella pneumoniae 63.; assay type: functional; summary of the method: as §1
Proteus mirabilis = experiment: Antibacterial activity against Proteus mirabilis 1235.; assay type: functional; summary of the method: as §1
Proteus vulgaris = experiment: Antibacterial activity against Proteus vulgaris 1017.; assay type: functional; summary of the method: as §1
Staphylococcus aureus [6] = experiment: Antibacterial activity against Staphylococcus aureus 133.; assay type: functional; summary of the method: as §1
Staphylococcus aureus [7] = experiment: Antibacterial activity against Staphylococcus aureus 25470.; assay type: functional; summary of the method: as §1
Staphylococcus aureus [8] = experiment: Antibacterial activity against Staphylococcus aureus 25701.; assay type: functional; summary of the method: as §1
Staphylococcus aureus [9] = experiment: Antibacterial activity against Staphylococcus aureus 44(25508).; assay type: functional; summary of the method: as §1
Staphylococcus aureus [10] = experiment: Antibacterial activity against Staphylococcus aureus 48 N.; assay type: functional; summary of the method: as §1
Staphylococcus aureus [11] = experiment: Antibacterial activity against Staphylococcus aureus 9TV.; assay type: functional; summary of the method: as §1
[12] = tested on: Staphylococcus saprophyticus; experiment: Antibacterial activity against Staphylococcus saprophyticus 2916.; assay type: functional; summary of the method: as §1
Streptococcus pyogenes [13] = experiment: Antibacterial activity against Streptococcus pyogenes Wacker.; assay type: functional; summary of the method: as §1
Streptococcus pyogenes [14] = experiment: Antibacterial activity against Streptococcus pyogenes 4333.; assay type: functional; summary of the method: as §1
Streptococcus pyogenes [15] = experiment: Antibacterial activity against Streptococcus pyogenes 4851.; assay type: functional; summary of the method: as §1
Streptococcus pyogenes [16] = experiment: Antibacterial activity against Streptococcus pyogenes 7029.; assay type: functional; summary of the method: as §1
[17] = tested on: Staphylococcus epidermidis; experiment: Antibacterial activity against Staphylococcus epidermidis 193.; assay type: functional; summary of the method: as §1
[18] = tested on: Staphylococcus haemolyticus; experiment: Antibacterial activity against Staphylococcus haemolyticus 146.; assay type: functional; summary of the method: as §1
Enterococcus faecium [19] = experiment: Antibacterial activity against Enterococcus faecium 27266.; assay type: functional; summary of the method: as §1
DNA topoisomerase II = DNA topoisomerase II (Homo sapiens, UniProt P11388+Q02880); experiment: […] human DNA Topoisomerase II; assay type: protein assay
Summary of the method: (§2)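 Human topoisomerase reactions used supercoiled pBR322 (100 ng) with 1 unit enzyme in the supplier's reaction buffer and compounds in DMSO. Incubation was 30 min, stopped with SDS/sucrose dye.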

DNA topoisomerase 1 = target: T1, DNA topoisomerase 1 (Homo sapiens, UniProt P11387); experiment: Antibacterial activity against human DNA Topo I.; summary of the method: as §2
T1 sequence (P11387 whole entry): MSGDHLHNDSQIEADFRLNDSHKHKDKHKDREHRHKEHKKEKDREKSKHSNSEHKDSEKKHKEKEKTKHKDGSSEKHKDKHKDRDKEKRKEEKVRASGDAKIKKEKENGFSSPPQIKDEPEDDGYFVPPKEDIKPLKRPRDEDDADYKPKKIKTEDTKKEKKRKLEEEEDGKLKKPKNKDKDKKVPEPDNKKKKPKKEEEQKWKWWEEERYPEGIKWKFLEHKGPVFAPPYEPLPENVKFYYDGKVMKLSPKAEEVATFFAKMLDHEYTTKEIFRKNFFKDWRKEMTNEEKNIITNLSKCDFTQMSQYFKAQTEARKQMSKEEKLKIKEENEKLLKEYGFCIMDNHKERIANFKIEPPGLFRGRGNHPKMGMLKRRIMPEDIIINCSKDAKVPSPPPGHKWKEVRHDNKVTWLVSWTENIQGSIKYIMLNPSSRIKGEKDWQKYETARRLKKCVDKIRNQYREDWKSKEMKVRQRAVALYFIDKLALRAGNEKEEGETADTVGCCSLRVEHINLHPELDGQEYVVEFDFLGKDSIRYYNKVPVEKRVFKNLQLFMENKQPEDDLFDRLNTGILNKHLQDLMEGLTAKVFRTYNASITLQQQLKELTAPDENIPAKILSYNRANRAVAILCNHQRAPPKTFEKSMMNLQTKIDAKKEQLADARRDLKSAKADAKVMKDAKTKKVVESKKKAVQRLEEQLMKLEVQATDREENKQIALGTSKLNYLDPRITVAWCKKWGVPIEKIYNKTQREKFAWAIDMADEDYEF

Enterococcus faecalis [20] = experiment: Antibacterial activity against Enterococcus faecalis.; assay type: functional; summary of the method: as §1
Staphylococcus aureus [21] = experiment: Antibacterial activity against Staphylococcus aureus 25923.; assay type: functional; summary of the method: as §1
Streptococcus pyogenes [22] = experiment: Antibacterial activity against Streptococcus pyogenes.; assay type: functional; summary of the method: as §1
[23] = tested on: Staphylococcus epidermidis; experiment: Antibacterial activity against Staphylococcus epidermidis.; assay type: functional; summary of the method: as §1
Staphylococcus aureus [24] = experiment: Antibacterial activity against Staphylococcus aureus QR-54.; assay type: functional; summary of the method: as §1

COC(=O)c1c(Br)c(OC)cc(O)c1CSC[C@@H](Nc1nc(-c2ccc([N+](=O)[O-])cc2)cs1)C1=NOCCO1
> 64 µg/mL: MIC (Escherichia coli) | MIC (Enterococcus faecium [1]) | MIC (Enterococcus faecalis [2]) | MIC (Enterococcus faecalis [3]) | MIC (Klebsiella pneumoniae [4]) | MIC (Klebsiella pneumoniae [5]) | MIC (Proteus mirabilis) | MIC (Proteus vulgaris) | MIC (Staphylococcus aureus [6]) | MIC (Staphylococcus aureus [7]) | MIC (Staphylococcus aureus [8]) | MIC (Staphylococcus aureus [9]) | MIC (Staphylococcus aureus [10]) | MIC (Staphylococcus aureus [11]) | MIC [12] | MIC (Streptococcus pyogenes [13]) | MIC (Streptococcus pyogenes [15]) | MIC (Streptococcus pyogenes [16]) | MIC [17] | MIC [18] | MIC (Enterococcus faecium [19])
64 µg/mL: MIC (Streptococcus pyogenes [14])

COC(=O)c1c(Br)c(OC)cc(O)c1CSC[C@H](Nc1nc(-c2ccc([N+](=O)[O-])cc2)cs1)C1=NOCCO1
60 µg/mL: IC50 (DNA topoisomerase II)
> 64 µg/mL: MIC (Escherichia coli) | MIC (Klebsiella pneumoniae [4]) | MIC (Klebsiella pneumoniae [5]) | MIC (Proteus mirabilis) | MIC (Proteus vulgaris)
0.5 µg/mL: MIC (Enterococcus faecium [1]) | MIC (Enterococcus faecalis [2]) | MIC (Enterococcus faecalis [3]) | MIC (Streptococcus pyogenes [16]) | MIC (Enterococcus faecium [19])
< 0.12 µg/mL: MIC (Staphylococcus aureus [8]) | MIC [12] | MIC [17] | MIC [18]
0.25 µg/mL: MIC (Staphylococcus aureus [6]) | MIC (Staphylococcus aureus [7]) | MIC (Staphylococcus aureus [9]) | MIC (Staphylococcus aureus [10]) | MIC (Staphylococcus aureus [11]) | MIC (Streptococcus pyogenes [13]) | MIC (Streptococcus pyogenes [14]) | MIC (Streptococcus pyogenes [15])
> 375 µM: IC50 (DNA topoisomerase 1)

COC(=O)c1c(Br)c(OC)cc(O)c1CSC[C@H](Nc1nc(-c2ccc([N+](=O)[O-])cc2)cs1)c1nc(C)no1
> 377 µM: IC50 (DNA topoisomerase 1)
0.25 µg/mL: MIC (Enterococcus faecalis [20]) | MIC (Enterococcus faecalis [3]) | MIC (Staphylococcus aureus [6]) | MIC (Staphylococcus aureus [7]) | MIC (Staphylococcus aureus [9]) | MIC (Staphylococcus aureus [10]) | MIC (Staphylococcus aureus [11]) | MIC [12] | MIC (Streptococcus pyogenes [13]) | MIC (Streptococcus pyogenes [15]) | MIC [18] | MIC (Staphylococcus aureus [24])
0.5 µg/mL: MIC (Enterococcus faecium [1]) | MIC (Enterococcus faecalis [2]) | MIC (Streptococcus pyogenes [16]) | MIC (Enterococcus faecium [19])
60 µg/mL: IC50 (DNA topoisomerase II)
> 64 µg/mL: MIC (Escherichia coli) | MIC (Klebsiella pneumoniae [4]) | MIC (Klebsiella pneumoniae [5]) | MIC (Proteus mirabilis) | MIC (Proteus vulgaris)
0.12 µg/mL: MIC (Staphylococcus aureus [21]) | MIC (Streptococcus pyogenes [22]) | MIC [23]
< 0.12 µg/mL: MIC (Staphylococcus aureus [8]) | MIC (Streptococcus pyogenes [14]) | MIC [17]

COC(=O)c1c(Br)c(OC)cc(O)c1CSC[C@H](Nc1nc(-c2ccc([N+](=O)[O-])cc2)cs1)C(=O)OC
15 µg/mL: IC50 (DNA topoisomerase II)
> 64 µg/mL: MIC (Escherichia coli) | MIC (Klebsiella pneumoniae [4]) | MIC (Klebsiella pneumoniae [5]) | MIC (Proteus mirabilis) | MIC (Proteus vulgaris)
2 µg/mL: MIC (Enterococcus faecium [1]) | MIC (Enterococcus faecalis [2]) | MIC (Staphylococcus aureus [9]) | MIC (Streptococcus pyogenes [16]) | MIC (Enterococcus faecium [19])
> 392 µM: IC50 (DNA topoisomerase 1)
0.5 µg/mL: MIC [17]
1 µg/mL: MIC (Enterococcus faecalis [3]) | MIC (Staphylococcus aureus [6]) | MIC (Staphylococcus aureus [7]) | MIC (Staphylococcus aureus [8]) | MIC (Staphylococcus aureus [10]) | MIC (Staphylococcus aureus [11]) | MIC [12] | MIC (Streptococcus pyogenes [13]) | MIC (Streptococcus pyogenes [14]) | MIC (Streptococcus pyogenes [15]) | MIC [18]

— ChEMBL document CHEMBL1134350, “seco-Cyclothialidines: new concise synthesis, inhibitory activity toward bacterial and human DNA topoisomerases, and antibacterial properties” (J Med Chem, 2001)
